Laboratory results from ChEMBL document CHEMBL1140697, “Synthesis and evaluation in monkey of two sensitive 11C-labeled aryloxyanilide ligands for imaging brain peripheral benzodiazepine receptors in vivo” (J Med Chem, 2008).
Blank lines part the entries; values can stand above or below the compound they belong to.

Key:
[1] = target: Histamine H2 receptor (Homo sapiens) (UniProt P25021); assay: Binding affinity to histamine H2 receptor at 10 uM; conditions: tested as the 11C-labelled form
Procedure, shortened: (§1)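 Run through the NIMH Psychoactive Drug Screening Program (PDSP) broad receptor screen. The test ligand was used at 10 µM, and the read-out was percent displacement of the reference radioligand from each site.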

[2] = target: 5-hydroxytryptamine receptor 2A (Homo sapiens) (UniProt P28223); assay: Binding affinity to 5HT2A at 10 uM; conditions: tested as the 11C-labelled form; procedure, shortened: as §1
[3] = target: D(3) dopamine receptor (Homo sapiens) (UniProt P35462); assay: Binding affinity to dopamine receptor D3 at 10 uM; conditions: tested as the 11C-labelled form; procedure, shortened: as §1
[4] = target: Beta-2 adrenergic receptor (Homo sapiens) (UniProt P07550); assay: Binding affinity to adrenergic beta-2 at 10 uM; conditions: tested as the 11C-labelled form; procedure, shortened: as §1
[5] = target: 5-hydroxytryptamine receptor 1A (Homo sapiens) (UniProt P08908); assay: Binding affinity to 5HT1A at 10 uM; conditions: tested as the 11C-labelled form; procedure, shortened: as §1
[6] = target: Alpha-1A adrenergic receptor (Homo sapiens) (UniProt P35348); assay: Binding affinity to adrenergic alpha-1A at 10 uM; conditions: tested as the 11C-labelled form; procedure, shortened: as §1
[7] = target: Histamine H3 receptor (Homo sapiens) (UniProt Q9Y5N1); assay: Binding affinity to histamine H3 receptor at 10 uM; conditions: tested as the 11C-labelled form; procedure, shortened: as §1
[8] = target: Beta-3 adrenergic receptor (Homo sapiens) (UniProt P13945); assay: Binding affinity to adrenergic beta-3 at 10 uM; conditions: tested as the 11C-labelled form; procedure, shortened: as §1
[9] = target: Alpha-2A adrenergic receptor (Homo sapiens) (UniProt P08913); assay: Binding affinity to adrenergic alpha-2A at 10 uM; conditions: tested as the 11C-labelled form; procedure, shortened: as §1
[10] = target: 5-hydroxytryptamine receptor 3A (Homo sapiens) (UniProt P46098); assay: Binding affinity to 5HT3 at 10 uM; conditions: tested as the 11C-labelled form; procedure, shortened: as §1
[11] = target: D(1A) dopamine receptor (Homo sapiens) (UniProt P21728); assay: Binding affinity to dopamine receptor D1 at 10 uM; conditions: tested as the 11C-labelled form; procedure, shortened: as §1
[12] = target: Sodium-dependent dopamine transporter (Homo sapiens) (UniProt Q01959); assay: Binding affinity to DAT receptor at 10 uM; conditions: tested as the 11C-labelled form; procedure, shortened: as §1
[13] = target: Muscarinic acetylcholine receptor M5 (Homo sapiens) (UniProt P08912); assay: Binding affinity to muscarinic receptor M5 receptor at 10 uM; conditions: tested as the 11C-labelled form; procedure, shortened: as §1
[14] = target: 5-hydroxytryptamine receptor 5A (Homo sapiens) (UniProt P47898); assay: Binding affinity to 5HT5A at 10 uM; conditions: tested as the 11C-labelled form; procedure, shortened: as §1
[15] = target: Sodium-dependent noradrenaline transporter (Homo sapiens) (UniProt P23975); assay: Binding affinity to NET receptor at 10 uM; conditions: tested as the 11C-labelled form; procedure, shortened: as §1
[16] = target: D(4) dopamine receptor (Homo sapiens) (UniProt P21917); assay: Binding affinity to dopamine receptor D4 at 10 uM; conditions: tested as the 11C-labelled form; procedure, shortened: as §1
[17] = target: 5-hydroxytryptamine receptor 1D (Homo sapiens) (UniProt P28221); assay: Binding affinity to 5HT1D at 10 uM; conditions: tested as the 11C-labelled form; procedure, shortened: as §1
[18] = target: Histamine H1 receptor (Homo sapiens) (UniProt P35367); assay: Binding affinity to histamine H1 receptor at 10 uM; conditions: tested as the 11C-labelled form; procedure, shortened: as §1
[19] = target: Histamine H4 receptor (Homo sapiens) (UniProt Q9H3N8); assay: Binding affinity to histamine H4 receptor at 10 uM; conditions: tested as the 11C-labelled form; procedure, shortened: as §1
[20] = target: 5-hydroxytryptamine receptor 1E (Homo sapiens) (UniProt P28566); assay: Binding affinity to 5HT1E at 10 uM; conditions: tested as the 11C-labelled form; procedure, shortened: as §1
[21] = target: 5-hydroxytryptamine receptor 2B (Homo sapiens) (UniProt P41595); assay: Binding affinity to 5HT2B at 10 uM; conditions: tested as the 11C-labelled form; procedure, shortened: as §1
[22] = target: 5-hydroxytryptamine receptor 7 (Homo sapiens) (UniProt P34969); assay: Binding affinity to 5HT7 at 10 uM; conditions: tested as the 11C-labelled form; procedure, shortened: as §1
[23] = target: 5-hydroxytryptamine receptor 6 (Homo sapiens) (UniProt P50406); assay: Binding affinity to 5HT6 at 10 uM; conditions: tested as the 11C-labelled form; procedure, shortened: as §1
[24] = target: Alpha-2C adrenergic receptor (Homo sapiens) (UniProt P18825); assay: Binding affinity to adrenergic alpha-2C at 10 uM; conditions: tested as the 11C-labelled form; procedure, shortened: as §1
[25] = target: Alpha-1B adrenergic receptor (Homo sapiens) (UniProt P35368); assay: Binding affinity to adrenergic alpha-1B at 10 uM; conditions: tested as the 11C-labelled form; procedure, shortened: as §1
[26] = target: D(2) dopamine receptor (Homo sapiens) (UniProt P14416); assay: Binding affinity to dopamine receptor D2 at 10 uM; conditions: tested as the 11C-labelled form; procedure, shortened: as §1
[27] = target: 5-hydroxytryptamine receptor 1B (Homo sapiens) (UniProt P28222); assay: Binding affinity to 5HT1B at 10 uM; conditions: tested as the 11C-labelled form; procedure, shortened: as §1
[28] = target: 5-hydroxytryptamine receptor 2C (Homo sapiens) (UniProt P28335); assay: Binding affinity to 5HT2C at 10 uM; conditions: tested as the 11C-labelled form; procedure, shortened: as §1
[29] = target: Sodium-dependent serotonin transporter (Homo sapiens) (UniProt P31645); assay: Binding affinity to SERT receptor at 10 uM; conditions: tested as the 11C-labelled form; procedure, shortened: as §1
[30] = target: Muscarinic acetylcholine receptor M2 (Homo sapiens) (UniProt P08172); assay: Binding affinity to muscarinic receptor M2 receptor at 10 uM; conditions: tested as the 11C-labelled form; procedure, shortened: as §1
[31] = target: Alpha-2B adrenergic receptor (Homo sapiens) (UniProt P18089); assay: Binding affinity to adrenergic alpha-2B at 10 uM; conditions: tested as the 11C-labelled form; procedure, shortened: as §1
[32] = target: Beta-1 adrenergic receptor (Homo sapiens) (UniProt P08588); assay: Binding affinity to adrenergic […] at 10 uM; conditions: tested as the 11C-labelled form; procedure, shortened: as §1
[33] = test system: Brain; assay: Biodistribution in rat brain at 0.472 mCi, iv after 30 mins; assay type: ADME, organism-based; conditions: in vivo, 0.5 h
[34] = Lipophilicity, log D of the compound; assay type: physicochemical; conditions: octanol/water
Procedure, shortened: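 The ¹¹C-ligand (~300 µCi) in saline with 5% ethanol was mixed with sodium phosphate buffer (0.15 M, pH 7.4). Six 1 mL aliquots were each vortexed 1 min with buffer-pre-equilibrated n-octanol, centrifuged 1 min, and 200 µL of each phase was γ-counted. Aqueous counts were corrected by radio-HPLC for the unchanged fraction. LogD = log(cpm octanol/corrected cpm aqueous); mean ± SD of six determinations.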

[35] = test system: Rattus norvegicus; assay: Biodistribution in rat urine at 2.34 mCi, iv after 30 mins; assay type: ADME, organism-based; conditions: in vivo, 0.5 h
[36] = target: GABA A receptor alpha-5/beta-3/gamma-2 (Rattus norvegicus, UniProt P18508+P19969+P63079); assay: Binding affinity to GABA alpha-5-beta-2-gamma-2 receptor; assay type: protein-complex assay, Homo sapiens
Procedure, shortened: (§2)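 K_i values at central benzodiazepine (GABA_A) receptor subtypes were determined in radioligand binding assays within the NIMH PDSP screen.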

[37] = target: Translocator protein (Rattus norvegicus, UniProt P16257); assay: Binding affinity to PBR in Sprague-Dawley rat mitochondrial tissue
[38] = target: GABA A receptor alpha-2/beta-2/gamma-2 (Homo sapiens, UniProt P18507+P47869+P47870); assay: Binding affinity to GABA alpha-2-beta-2-gamma-2 receptor; assay type: protein-complex assay; procedure, shortened: as §2
[39] = test system: Plasma; assay: Drug level in rhesus monkey plasma assessed as cell distribution; assay type: ADME, cell-free, Macaca mulatta
[40] = target: GABA A receptor alpha-6/beta-2/gamma-2 (Homo sapiens, UniProt P18507+P47870+Q16445); assay: Binding affinity to GABA alpha-6-beta-2-gamma-2 receptor; assay type: protein-complex assay; procedure, shortened: as §2
[41] = target: GABA A receptor alpha-1/beta-1/gamma-2 (Homo sapiens, UniProt P14867+P18505+P18507); assay: Binding affinity to GABA alpha-1-beta-1-gamma-2 receptor; assay type: protein-complex assay; procedure, shortened: as §2
[42] = test system: Plasma; assay: Biodistribution in rat plasma at 0.472 mCi, iv after 30 mins; assay type: ADME, organism-based; conditions: in vivo, 0.5 h
Procedure, shortened: (§3)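 Rats received the ¹¹C-radioligand iv with varying carrier mass (µg/kg) and were sampled 30 min later. Plasma and brain homogenate were extracted into acetonitrile and analysed by reverse-phase radio-HPLC (C18; MeOH/H₂O/Et₃N, 1.5 mL/min), reporting % radioactivity as unchanged radioligand. Extraction recovery was recorded. Replicate HPLC analyses were run on one sample per rat.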

[43] = Stability in Sprague-Dawley rat brain after 2 hrs; assay type: ADME, tissue-based; conditions: read-out: Stability
Procedure, shortened: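 The radioligand was incubated with rat brain homogenate in saline for 2 h at 37 °C. The percentage of unchanged radioligand was then determined by radio-HPLC.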

[44] = test system: Plasma; assay: Biodistribution in rat plasma at 2.34 mCi, iv after 30 mins; assay type: ADME, organism-based; conditions: in vivo, 0.5 h; procedure, shortened: as §3
[45] = Binding affinity to PBR in rhesus monkey mitochondrial tissue; set-up: species or system Macaca mulatta
Procedure, shortened: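 Mitochondrial fractions (rat, rhesus monkey or human) were incubated with [³H]PK 11195 (0.38 nM final) and eight test-ligand concentrations for 2 h at 4 °C. Samples were filtered on PEI-presoaked GF/B filters, washed with ice-cold buffer and counted. Nonspecific binding was taken at the top inhibitor level (0.1–0.3 µM). Triplicate curves were run in two independent experiments. IC₅₀ was converted to K_i by Cheng–Prusoff, using K_D from homologous PK 11195 displacement.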

[46] = Stability in sodium phosphate buffer at pH 7.4 after 2.5 hrs; assay type: physicochemical; conditions: read-out: Stability
Procedure, shortened: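 Radioligand stored in 0.15 M sodium phosphate buffer, pH 7.4, for 2.5 h; radiochemical stability measured by radio-HPLC as percent of radioactivity remaining as unchanged radioligand; n = 4.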

[47] = Biodistribution in rhesus monkey plasma free fraction of blood; assay type: ADME, organism-based, Macaca mulatta
[48] = target: Translocator protein (Homo sapiens, UniProt P30536); assay: Binding affinity to PBR in human mitochondrial tissue
[49] = test system: Plasma; assay: Drug level in rhesus monkey plasma; assay type: ADME, cell-free, Macaca mulatta
[50] = Stability in monkey whole blood >30 mins; assay type: ADME, tissue-based, Macaca mulatta; conditions: rhesus monkey, read-out: Stability
Procedure, shortened: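 The radioligand was incubated with monkey blood for >30 min. Radioactivity extracted from the plasma was analysed by radio-HPLC to give the percentage of unchanged radioligand, reported as mean ± SD.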

[51] = target: Kappa-type opioid receptor (Homo sapiens, UniProt P41145); assay: Binding affinity to kappa opioid receptor

GABA A receptor alpha-2/beta-2/gamma-2, sequence (P47870 whole entry): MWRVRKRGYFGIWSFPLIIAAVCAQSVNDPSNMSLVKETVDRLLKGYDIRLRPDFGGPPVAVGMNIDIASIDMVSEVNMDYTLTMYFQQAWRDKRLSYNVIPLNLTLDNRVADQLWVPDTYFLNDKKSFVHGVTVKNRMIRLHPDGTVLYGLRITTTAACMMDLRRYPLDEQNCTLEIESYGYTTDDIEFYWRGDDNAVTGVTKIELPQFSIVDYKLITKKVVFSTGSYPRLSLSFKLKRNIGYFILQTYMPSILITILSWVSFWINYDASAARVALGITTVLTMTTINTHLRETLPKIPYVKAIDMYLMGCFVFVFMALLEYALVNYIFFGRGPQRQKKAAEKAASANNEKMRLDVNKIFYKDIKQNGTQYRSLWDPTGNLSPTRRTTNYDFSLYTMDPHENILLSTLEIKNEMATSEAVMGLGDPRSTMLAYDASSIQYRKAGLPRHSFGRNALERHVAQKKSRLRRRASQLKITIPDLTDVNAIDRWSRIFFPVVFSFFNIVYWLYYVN
GABA A receptor alpha-2/beta-2/gamma-2, sequence (P18507 whole entry): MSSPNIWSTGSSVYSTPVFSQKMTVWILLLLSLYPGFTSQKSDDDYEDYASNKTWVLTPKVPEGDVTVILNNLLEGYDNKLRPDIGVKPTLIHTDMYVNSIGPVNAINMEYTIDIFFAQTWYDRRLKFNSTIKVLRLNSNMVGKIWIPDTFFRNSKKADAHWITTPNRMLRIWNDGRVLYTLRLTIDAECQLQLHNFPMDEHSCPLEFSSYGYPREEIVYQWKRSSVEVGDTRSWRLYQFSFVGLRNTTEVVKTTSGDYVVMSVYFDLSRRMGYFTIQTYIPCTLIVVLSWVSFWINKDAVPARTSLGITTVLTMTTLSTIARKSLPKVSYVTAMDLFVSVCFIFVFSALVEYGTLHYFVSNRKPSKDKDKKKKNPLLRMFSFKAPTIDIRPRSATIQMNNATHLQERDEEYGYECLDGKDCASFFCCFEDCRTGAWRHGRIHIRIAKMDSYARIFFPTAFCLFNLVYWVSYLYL
GABA A receptor alpha-2/beta-2/gamma-2, sequence (P47869 whole entry): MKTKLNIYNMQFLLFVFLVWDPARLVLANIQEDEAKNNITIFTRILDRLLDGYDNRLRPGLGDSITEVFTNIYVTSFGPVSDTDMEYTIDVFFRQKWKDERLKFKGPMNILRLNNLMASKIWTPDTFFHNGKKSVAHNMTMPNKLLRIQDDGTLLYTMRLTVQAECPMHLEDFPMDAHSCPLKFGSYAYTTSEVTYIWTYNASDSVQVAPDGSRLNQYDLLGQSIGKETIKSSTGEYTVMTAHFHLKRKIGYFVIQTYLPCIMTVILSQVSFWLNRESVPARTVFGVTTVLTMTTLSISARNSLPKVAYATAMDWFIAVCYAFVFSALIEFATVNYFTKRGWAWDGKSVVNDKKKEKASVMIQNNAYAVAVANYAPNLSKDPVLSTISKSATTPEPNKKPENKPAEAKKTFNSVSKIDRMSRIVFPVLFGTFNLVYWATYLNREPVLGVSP
GABA A receptor alpha-6/beta-2/gamma-2, sequence (P47870 whole entry): as the sequence (P47870 whole entry) above
GABA A receptor alpha-6/beta-2/gamma-2, sequence (P18507 whole entry): as the sequence (P18507 whole entry) above
GABA A receptor alpha-6/beta-2/gamma-2, sequence (Q16445 whole entry): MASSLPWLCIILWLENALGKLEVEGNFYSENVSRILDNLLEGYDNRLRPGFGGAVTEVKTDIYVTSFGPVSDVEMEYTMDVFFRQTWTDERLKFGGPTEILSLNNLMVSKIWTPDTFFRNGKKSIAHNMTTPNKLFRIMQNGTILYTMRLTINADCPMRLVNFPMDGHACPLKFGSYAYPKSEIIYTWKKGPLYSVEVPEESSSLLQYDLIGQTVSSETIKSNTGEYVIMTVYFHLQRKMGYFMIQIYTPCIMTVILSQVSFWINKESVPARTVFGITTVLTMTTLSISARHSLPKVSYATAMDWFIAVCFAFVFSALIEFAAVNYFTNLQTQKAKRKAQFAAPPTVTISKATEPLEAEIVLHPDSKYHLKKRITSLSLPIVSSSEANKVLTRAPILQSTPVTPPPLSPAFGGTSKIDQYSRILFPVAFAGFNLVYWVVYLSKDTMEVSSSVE
Alpha-1A adrenergic receptor (Homo sapiens), sequence (P35348 whole entry): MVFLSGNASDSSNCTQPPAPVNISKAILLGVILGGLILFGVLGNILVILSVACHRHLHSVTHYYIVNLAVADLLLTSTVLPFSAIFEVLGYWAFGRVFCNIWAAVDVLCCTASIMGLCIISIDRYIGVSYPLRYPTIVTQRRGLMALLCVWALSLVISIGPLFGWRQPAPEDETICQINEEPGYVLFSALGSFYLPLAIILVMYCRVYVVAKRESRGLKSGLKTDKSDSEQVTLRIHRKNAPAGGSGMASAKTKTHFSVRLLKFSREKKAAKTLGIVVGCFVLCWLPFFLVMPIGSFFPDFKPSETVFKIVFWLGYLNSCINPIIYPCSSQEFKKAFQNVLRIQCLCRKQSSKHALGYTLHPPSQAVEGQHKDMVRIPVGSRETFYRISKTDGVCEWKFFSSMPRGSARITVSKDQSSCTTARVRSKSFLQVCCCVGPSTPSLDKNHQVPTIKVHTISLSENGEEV
5-hydroxytryptamine receptor 2A (Homo sapiens), sequence (P28223 whole entry): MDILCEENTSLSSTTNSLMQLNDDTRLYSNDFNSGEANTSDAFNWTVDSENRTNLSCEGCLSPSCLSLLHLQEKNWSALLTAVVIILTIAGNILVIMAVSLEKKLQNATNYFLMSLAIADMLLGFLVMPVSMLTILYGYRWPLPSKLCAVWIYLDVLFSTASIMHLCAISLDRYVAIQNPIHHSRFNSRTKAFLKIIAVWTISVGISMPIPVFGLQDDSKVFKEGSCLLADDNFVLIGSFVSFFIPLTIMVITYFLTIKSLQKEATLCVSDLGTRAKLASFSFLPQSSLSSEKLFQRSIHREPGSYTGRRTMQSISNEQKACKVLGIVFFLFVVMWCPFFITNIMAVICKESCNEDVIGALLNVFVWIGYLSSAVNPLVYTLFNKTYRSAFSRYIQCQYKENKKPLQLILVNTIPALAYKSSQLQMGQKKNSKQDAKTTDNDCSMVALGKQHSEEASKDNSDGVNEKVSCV
5-hydroxytryptamine receptor 2B (Homo sapiens), sequence (P41595 whole entry): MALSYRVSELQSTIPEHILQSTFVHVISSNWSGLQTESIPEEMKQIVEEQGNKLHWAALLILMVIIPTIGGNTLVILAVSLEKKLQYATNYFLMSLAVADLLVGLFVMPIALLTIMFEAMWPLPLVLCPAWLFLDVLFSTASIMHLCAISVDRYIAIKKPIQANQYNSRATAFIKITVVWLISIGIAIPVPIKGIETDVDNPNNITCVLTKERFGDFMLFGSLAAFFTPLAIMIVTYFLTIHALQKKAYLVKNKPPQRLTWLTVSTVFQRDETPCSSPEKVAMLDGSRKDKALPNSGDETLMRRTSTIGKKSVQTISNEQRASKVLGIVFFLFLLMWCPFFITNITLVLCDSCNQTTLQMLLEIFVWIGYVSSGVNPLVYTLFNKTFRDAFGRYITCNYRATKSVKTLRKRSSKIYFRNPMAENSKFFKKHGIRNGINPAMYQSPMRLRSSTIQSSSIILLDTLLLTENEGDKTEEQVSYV
GABA A receptor alpha-1/beta-1/gamma-2, sequence (P14867 whole entry): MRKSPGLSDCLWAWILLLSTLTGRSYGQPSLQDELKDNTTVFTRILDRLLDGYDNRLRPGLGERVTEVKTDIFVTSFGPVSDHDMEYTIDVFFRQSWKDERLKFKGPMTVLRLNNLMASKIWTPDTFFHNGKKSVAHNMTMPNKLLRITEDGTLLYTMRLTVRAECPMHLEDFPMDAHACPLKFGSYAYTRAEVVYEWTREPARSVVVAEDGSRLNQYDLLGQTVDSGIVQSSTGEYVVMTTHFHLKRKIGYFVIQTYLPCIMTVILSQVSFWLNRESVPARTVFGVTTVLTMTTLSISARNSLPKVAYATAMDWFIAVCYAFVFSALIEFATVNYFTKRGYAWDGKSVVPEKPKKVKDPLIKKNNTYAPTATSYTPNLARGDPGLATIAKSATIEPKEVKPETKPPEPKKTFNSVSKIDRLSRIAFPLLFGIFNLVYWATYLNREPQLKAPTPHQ
GABA A receptor alpha-1/beta-1/gamma-2, sequence (P18507 whole entry): as the sequence (P18507 whole entry) above
GABA A receptor alpha-1/beta-1/gamma-2, sequence (P18505 whole entry): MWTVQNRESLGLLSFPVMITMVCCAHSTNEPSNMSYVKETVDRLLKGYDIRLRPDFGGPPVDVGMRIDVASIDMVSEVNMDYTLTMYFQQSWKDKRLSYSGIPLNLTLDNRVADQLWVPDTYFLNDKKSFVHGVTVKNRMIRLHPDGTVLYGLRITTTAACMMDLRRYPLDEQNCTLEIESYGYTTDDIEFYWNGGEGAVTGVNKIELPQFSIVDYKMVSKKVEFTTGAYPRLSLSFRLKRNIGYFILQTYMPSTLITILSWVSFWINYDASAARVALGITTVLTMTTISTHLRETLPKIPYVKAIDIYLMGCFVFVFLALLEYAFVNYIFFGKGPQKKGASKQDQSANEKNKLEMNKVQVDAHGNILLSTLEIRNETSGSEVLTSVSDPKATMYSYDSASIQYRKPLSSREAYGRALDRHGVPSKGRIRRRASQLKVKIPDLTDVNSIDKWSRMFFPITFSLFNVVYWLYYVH
Alpha-1B adrenergic receptor (Homo sapiens), sequence (P35368 whole entry): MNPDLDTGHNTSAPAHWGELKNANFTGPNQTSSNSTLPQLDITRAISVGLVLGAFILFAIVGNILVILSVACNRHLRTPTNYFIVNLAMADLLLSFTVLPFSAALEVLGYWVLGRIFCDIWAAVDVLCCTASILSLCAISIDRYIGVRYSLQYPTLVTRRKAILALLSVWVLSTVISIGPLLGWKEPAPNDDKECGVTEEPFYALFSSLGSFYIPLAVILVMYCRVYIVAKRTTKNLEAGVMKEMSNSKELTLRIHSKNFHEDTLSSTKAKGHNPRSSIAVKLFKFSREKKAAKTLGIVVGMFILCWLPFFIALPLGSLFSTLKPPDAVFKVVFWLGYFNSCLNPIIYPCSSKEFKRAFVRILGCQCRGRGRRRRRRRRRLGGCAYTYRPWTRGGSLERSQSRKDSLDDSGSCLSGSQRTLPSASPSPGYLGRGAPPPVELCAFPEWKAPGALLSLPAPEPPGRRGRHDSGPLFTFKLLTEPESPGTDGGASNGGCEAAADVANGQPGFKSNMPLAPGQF

Activity [1]: < 50%
Activity [2]: < 50%
Activity [3]: < 50%
Activity [4]: < 50%
Activity [5]: < 50%
Activity [6]: < 50%
Activity [7]: < 50%
Activity [8]: < 50%
Activity [9]: < 50%
Activity [10]: < 50%
Activity [11]: < 50%
Activity [12]: < 50%
Activity [13]: < 50%
Activity [14]: < 50%
Activity [15]: < 50%
Activity [16]: < 50%
Activity [17]: < 50%
Activity [18]: < 50%
Activity [19]: < 50%
Activity [20]: < 50%
Activity [21]: < 50%
Activity [22]: < 50%
Activity [23]: < 50%
Activity [24]: < 50%
Activity [25]: < 50%
Activity [26]: < 50%
Activity [27]: < 50%
Activity [28]: < 50%
Activity [29]: < 50%
Activity [30]: < 50%
Activity [31]: < 50%
Activity [32]: < 50%
Structure (SMILES): COc1ccccc1CN(C(C)=O)c1cnccc1Oc1ccccc1

Drug uptake [33]: 97.6%
logD [34]: 3.01
Drug uptake [35]: 0.39%
Ki [36]: > 10000 nM
Ki [37]: 0.68 nM
Ki [38]: > 10000 nM
Drug uptake [39]: 66.8%
Ki [40]: > 10000 nM
Ki [41]: > 10000 nM
Drug uptake [42]: 4.2%
remaining at 2 h [43]: 99.8%
Drug uptake [44]: 2.4%
Ki [45]: 0.944 nM
remaining at 2.5 h [46]: 99%
fraction unbound [47]: 0.056
Ki [48]: 2.47 nM
Drug uptake [49]: 33.2%
remaining at 0.5 h [50]: 95.8%
Ki [51]: 2200 nM
Structure (SMILES): CC(=O)N(Cc1ccccc1O[11CH3])c1cnccc1Oc1ccccc1
